167 variants from the RNAGym collection of RNA variant scans (doi:10.1126/science.aae0568) can be followed below.

Fewer inactive variants are shown than the library holds. Bounds are passed on as bounds.

Sequences and labels used below:
B1: tRNA (parent)
chain: GUUCCGUUGGCGUAAUGGUAACGCGUCUCCCUCCUAAGGAGAAGACUGCGGGUUCGAGUCCCGUACGGAACG

The data set covers variants of B1. Kind of data set: yeast fitness relative to wild type (ratio to wild type); higher = fitter; tRNA-Arg(CCU), competitive growth, 37 C, YPD. The method, boiled down:
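Amplicons of the tRNA-Arg(CCU) gene were sequenced, 100-nucleotide paired-end, from the start population and from each end population of a pooled yeast competition. The competition, in six parallel replicates, lasted 24 hours in YPD at 37°C. Fitness relative to wild type was calculated from changes in genotype frequencies. Genotypes had to have ≥ 100 starting reads, and estimates < 0.5 were set to 0.5.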
As for C5U G50C, the yeast fitness was found to be 0.699.
Turning to G44C G52A, the yeast fitness is 0.833.
Under G6C U8A G58C C61A stands no more than 0.5; under G10A G17C C30G C33G G68C, no more than 0.5.
Take C24U A36G C55G: the yeast fitness was no more than 0.5.
In the case of U2A C27U G67A, the yeast fitness amounted to 0.531.
In the case of C5A U7A A36C G38C C55U C62A, the yeast fitness is no more than 0.5.
As to G17A C22U C27A C30G C49A, the yeast fitness is no more than 0.5.
Regarding A36G A40U G44A, the yeast fitness was found to be 1.06.
C22A A69U A70C: the yeast fitness was 0.685.
Under A20U G68A A69C stands 0.639; under C30G U35A C62U, no more than 0.5; under C4G A37G, 0.851.
U2A C31G G39C A42G C49U C60G: the yeast fitness was no more than 0.5.
For G6A G18A G41C, the yeast fitness was no more than 0.5.
Consider C22U C33U C34A G38C G52A, for which the yeast fitness was found to be 0.601.
Next, C4U U16A A20G C66U: no more than 0.5; C27U C30G A45C C60U C62G: 0.818; C4U U13A G23A A36U G39C C62A U64A: 0.537.
With U7A C29U C31A A65C, the yeast fitness amounted to 0.655.
Turning to U3A C30U G67A, the yeast fitness amounted to 0.553.
For the variant G23A G58A, the yeast fitness came out at 0.715.
For the variant C27A U35C A42U, the yeast fitness is no more than 0.5.
Regarding C55U G67A, the yeast fitness stood at 0.871.
Take G18A G51C: the yeast fitness is no more than 0.5.
Next, G12A U13A G41C A45C C66U: no more than 0.5.
On to C11A G39A C62A, for which the yeast fitness is no more than 0.5.
Under U28A C33G A36U A40G U54C A65U stands no more than 0.5.
For U7A C24G C31U C55A, the yeast fitness is no more than 0.5.
Next, C29U U35C G44C C49U A57U G63A: no more than 0.5; A20G U32G G58C C61A A65U: no more than 0.5; A40G A43G: 0.787.
As to U47A A65C, the yeast fitness came to 0.82.
Consider G23A C33G A70U, for which the yeast fitness was no more than 0.5.
On to C4G A14G C24G, for which the yeast fitness is no more than 0.5.
Under C5A A37C G38C C55U stands 0.598; under C4G G18C A42U C46G, no more than 0.5; under U8C U32G C49G, no more than 0.5.
For the variant U13C A21C C55U A69C, the yeast fitness was no more than 0.5.
Regarding A14C G18A G67U, the yeast fitness is no more than 0.5.
Under U3A G12A C29G G39A C66G stands no more than 0.5; under A14C C30U, 0.622; under U3A U35A A42C, 0.629.
For the variant A14U A20U G67A, the yeast fitness amounted to 0.544.
Under U54C C55U stands 0.72; under A21U C30U A42C C55U, no more than 0.5.
Regarding U8A G18C C27U U32C C66G A70U, the yeast fitness was no more than 0.5.
C22A C27G U28A C30A C34G G48C: the yeast fitness was no more than 0.5.
Consider U35A A69U, for which the yeast fitness stood at 0.806.
Take C5U A20C G23C C24U C31U U64C: the yeast fitness is no more than 0.5.
Next, C11U U13A A40C U64C: no more than 0.5; C11A A21C A42C C61U: no more than 0.5; G12C A20C U32A C33G: 0.536.
Under U13C A43C stands 1.28.
As to A40C G52C C66U G67A, the yeast fitness was no more than 0.5.
C30A G52A A65U: the yeast fitness is no more than 0.5.
Under U26A A45G C66G G67U stands no more than 0.5; under C5G A20G A36G C66A, no more than 0.5; under C4U C5U, 1.01.
For the variant U3C U59C, the yeast fitness came out at 0.961.
In the case of U7A C27U, the yeast fitness was 0.666.
Take A42C A43U G56C C66U: the yeast fitness was no more than 0.5.
Under C27U C55A A69U stands 0.549; under G6A C11A A40G, no more than 0.5.
Next, C49U C55U C61A: no more than 0.5; U13G C22G G63C G67A: no more than 0.5.
Turning to A20C C30G A40G, the yeast fitness was no more than 0.5.
In the case of C24A U26G C61U, the yeast fitness is no more than 0.5.
Under A37G U53C stands 0.553; under U26C A43U A70U, 0.707; under C5G C31U A37G, 0.592.
In the case of U7G C22A U64C A70C, the yeast fitness is no more than 0.5.
G6A C29U A42U A43U C55G: the yeast fitness is no more than 0.5.
For the variant C24G G25C C30G U32C G58A C60U, the yeast fitness is no more than 0.5.
As to G25C C46A G58A G63U, the yeast fitness turned out to be 0.604.
Regarding C4G U16A A36C U54G C60U A70G, the yeast fitness is no more than 0.5.
In the case of A37C C66A, the yeast fitness was 0.659.
Turning to U28C G51C A65C, the yeast fitness is no more than 0.5.
With A21U C29A U35A A43U C62U G68C, the yeast fitness was no more than 0.5.
Next, A40U U47C A65C: 0.534.
On to U2G C33U G58C A70U, for which the yeast fitness was found to be 0.581.
Take G18C A40G: the yeast fitness stood at 0.64.
In the case of C4G U7C C27A U59G, the yeast fitness was determined as 0.574.
Under G6A C31G A65G stands 0.547; under U3C C11U U16C C30G C31G A37U, no more than 0.5.
For the variant U26A C31U A65C, the yeast fitness is 0.691.
As to G17A A36U C46U, the yeast fitness was no more than 0.5.
Regarding U16G G48A, the yeast fitness came to 0.903.
As to U16C G51A A65U A70G, the yeast fitness was no more than 0.5.
Under A20U U28C A40U C62G stands 0.533.
G44A A57U: the yeast fitness was determined as 0.635.
Turning to G63C G67A, the yeast fitness is 0.692.
C5A A14U: the yeast fitness was 0.654.
As to A36G U47C, the yeast fitness amounted to 0.989.
As to C22U C24U C33G, the yeast fitness was 0.502.
Consider G18C G23A C61U, for which the yeast fitness is no more than 0.5.
Next, A40G G68A: 0.953; C4G U26A C30U G48A U54A C55G A65U: no more than 0.5.
Take U16C U26C A40C A43G G44A: the yeast fitness is no more than 0.5.
As to U7C C33U, the yeast fitness was determined as 0.713.
Under C4G C5U C55U stands 0.544.
With U3A A14C A37C C49U, the yeast fitness was no more than 0.5.
Take A21C C22G A70C: the yeast fitness was no more than 0.5.
Under A15U A20G stands 0.772; under A43C C62U, 0.93.
Under G23A C31G stands 0.811; under U16C C24A, 0.668.
For the variant C4U C34A G44C, the yeast fitness was 0.636.
Next, A36U A43U: 0.638.
Next, C31U A70U: 1.04; A14C A45U A70G: 0.561.
In the case of G6A C22A U35A, the yeast fitness was no more than 0.5.
Consider G38A C62G A70U, for which the yeast fitness was no more than 0.5.
U7C G51A C62G A65G: the yeast fitness is no more than 0.5.
With C11G G51C, the yeast fitness is 0.58.
Next, C34G A40U A43C C46A G63C: no more than 0.5.
As to G10C C49A, the yeast fitness was no more than 0.5.
For the variant U16C G68A, the yeast fitness is 0.767.
With C24G C55U G67C, the yeast fitness was no more than 0.5.
Regarding C4A C27U C66U, the yeast fitness was determined as 0.66.
Turning to C4G C31G A70C, the yeast fitness came out at 0.537.
Consider C4U A43G C49U G68A, for which the yeast fitness is no more than 0.5.
As for A37G A57U, the yeast fitness is 0.55.
Turning to U28A G68A, the yeast fitness came to 0.581.
On to C22U U54C C66G, for which the yeast fitness was no more than 0.5.
On to G38C U47G U59C, for which the yeast fitness was no more than 0.5.
Under G23A C49U stands 0.735; under U2A C5U C31A C62U, no more than 0.5.
Under C31G G51C A70G stands no more than 0.5.
As to C5G U7G C33A A65C, the yeast fitness was no more than 0.5.
A20G C27U A37U: the yeast fitness was no more than 0.5.
For C46A G56A C61A, the yeast fitness is 0.603.
For C31U U59C, the yeast fitness was 1.02.
Take A14G C31U G68C: the yeast fitness is no more than 0.5.
Regarding C5A C22G A65C, the yeast fitness was 0.582.
Take C4G U8C C24G U32G: the yeast fitness is no more than 0.5.
On to A14C A36G C62A, for which the yeast fitness is no more than 0.5.
As for A40U A70U, the yeast fitness worked out at 0.99.
Consider C4U C22G U28A A36U C55G C62U, for which the yeast fitness is no more than 0.5.
As to G17C G56C, the yeast fitness came out at 0.633.
Turning to U32A G63U U64A A65U, the yeast fitness is 0.634.
U19G A43C U53C C55G G67C A69C: the yeast fitness is no more than 0.5.
As for G10C A45U C49G, the yeast fitness is 0.583.
Take C5A C11A G17C A43G: the yeast fitness was no more than 0.5.
With G10A C22G, the yeast fitness amounted to 0.637.
A14U A57C C60G C61A: the yeast fitness turned out to be 0.601.
For G6A G12A A21G C46A, the yeast fitness is 0.636.
On to U8C C11A C66G, for which the yeast fitness is no more than 0.5.
Regarding C24U A36G U64A, the yeast fitness is 0.595.
Turning to C22G C24A G44C G51A G58C U59A, the yeast fitness is no more than 0.5.
For the variant U8C U19A C31A G41C A45G G50C C62U, the yeast fitness was no more than 0.5.
Take C5A A20C C22A A36C A69C: the yeast fitness was no more than 0.5.
Next, C5G G6A C29U C33G G38A U59G: 0.562; C11G G50C: 0.597.
For G17U C29G, the yeast fitness came out at 0.544.
In the case of C22U G44C G48A G51A, the yeast fitness turned out to be 0.57.
Turning to U2G C27A C34G A65G, the yeast fitness was no more than 0.5.
Consider U16G G39A A45C C61A A69U, for which the yeast fitness was no more than 0.5.
With A20G C62U, the yeast fitness turned out to be 1.05.
With G63C A65U, the yeast fitness is 0.735.
For C31U C33U A42C, the yeast fitness was determined as 0.562.
Regarding C5A U16C A21C C33U A40G A43U U54G C62G, the yeast fitness is no more than 0.5.
Under C22U A69U stands 0.799.
U32C A40U C55A G56C: the yeast fitness is no more than 0.5.
Take A14U C30A C46U C62A: the yeast fitness was no more than 0.5.
For U3A C46A A69C, the yeast fitness amounted to 0.997.
In the case of G10A A65G, the yeast fitness came to 0.627.
